{"data": "Measured values from different studies", "target": "Mitogen-activated protein kinase 14 (MAPK14, Homo sapiens, UniProt Q16539)"}
{"Structure (SMILES)": "CC(=O)Nc1c(C(C)=O)c(=O)n(C)c2nc(-c3ccc(Cl)cc3Cl)c(-c3ccc(Cl)cc3)cc12", "assay": "cell-free assay, competition with immobilised ligand", "conditions": "1 µM", "remaining binding": "100%"}
{"Structure (SMILES)": "COc1ncc2cc3ccccc3nc2c1C#N", "assay": "cell-free assay, competition with immobilised ligand", "conditions": "5 µM", "remaining binding": "100%"}
{"Structure (SMILES)": "O=C(Nc1ccc(Oc2ccc(F)cc2)cc1)N1CCc2ncccc2[C@H]1c1ccc(F)cc1", "assay": "cell-free assay, competition with immobilised ligand", "conditions": "1 µM", "remaining binding": "100%"}
{"Structure (SMILES)": "C[C@@H]1CCN(c2nccc(-c3cnn4ncccc34)n2)C1", "assay": "binding", "conditions": "1 µM", "remaining binding": "100%"}
{"Structure (SMILES)": "O=C(NCC1CCOCC1)c1n[nH]cc1NC(=O)c1c(F)cccc1F", "assay": "binding, competition with immobilised ligand", "conditions": "1 µM", "remaining binding": "100%"}
{"Structure (SMILES)": "O=C(O)c1cc(-c2ccc(C3CCNCC3)cc2)c2ccc(-c3ccc(C(F)(F)F)cc3)cc2c1", "assay": "cell-free assay, competition with immobilised ligand", "conditions": "1 µM", "remaining binding": "100%"}
{"Structure (SMILES)": "Cc1cnn2ncc(-c3ccnc(N(C)C)n3)c2c1", "assay": "binding", "conditions": "1 µM", "remaining binding": "100%"}
{"Structure (SMILES)": "O=C(c1ccc(Nc2ncc(Cl)c(-c3cc4ccccc4s3)n2)cc1)N1CCC(N2CCCC2)CC1", "assay": "binding, competition with immobilised ligand", "conditions": "1 µM", "remaining binding": "100%"}
{"Structure (SMILES)": "O=C1CCc2cc(Nc3cc(OC4CCOCC4)c([N+](=O)[O-])cc3Cl)ccc2N1", "assay": "cell-free assay, competition with immobilised ligand", "conditions": "1 µM", "remaining binding": "100%"}
{"Structure (SMILES)": "CNC(=O)[C@@H]1CC[C@@H](n2c(-c3ccc4cnccc4c3)nc3ccc(C(=O)NCc4cccc(C(N)=O)c4)cc32)C1", "assay": "binding, competition with immobilised ligand", "conditions": "1 µM", "remaining binding": "99%"}
{"Structure (SMILES)": "Cc1c[nH]c2nccc(Oc3c(F)cc(Nc4cc(Cl)nc(N)n4)cc3F)c12", "assay": "cell-free assay, competition with immobilised ligand", "conditions": "0.1 µM", "remaining binding": "100%"}
{"Structure (SMILES)": "C[C@@H]1CN(c2ccc3ncc(-c4ccc5[nH]nc(C6CC6)c5c4)n3n2)C[C@H](C)O1", "assay": "binding, competition with immobilised ligand", "conditions": "0.5 µM", "remaining binding": "100%"}
{"Structure (SMILES)": "CN(C)c1nccc(-c2cnn3ncccc23)n1", "assay": "binding", "conditions": "1 µM", "remaining binding": "91%"}
{"Structure (SMILES)": "c1cncc(-c2cccc(Nc3nccc(NC4CCCCC4)n3)c2)c1", "assay": "binding, competition with immobilised ligand", "conditions": "10 µM", "remaining binding": "85%"}
{"Structure (SMILES)": "CN(c1nccc(-c2cnn3ncccc23)n1)C1CC1", "assay": "binding", "conditions": "1 µM", "remaining binding": "100%"}
{"Structure (SMILES)": "CCN1CCN(Cc2ccc(C(=O)Nc3ccc(C)c(Oc4ccc5c(c4)CC(=O)N5)c3)cc2C(F)(F)F)CC1", "assay": "binding, competition with immobilised ligand", "conditions": "1 µM", "remaining binding": "18%"}
{"Structure (SMILES)": "CN(C)c1ncc(F)c(-c2cnn3ncccc23)n1", "assay": "binding", "conditions": "1 µM", "remaining binding": "100%"}
{"Structure (SMILES)": "CC(C)(C)c1ccc(-c2nc(CBr)nn2-c2cccc(O)c2)cc1", "assay": "cell-free assay, competition with immobilised ligand", "conditions": "10 µM", "remaining binding": "100%"}
{"Structure (SMILES)": "O=C(NCCCN1CCOCC1)c1ccc(Nc2ncc(Cl)c(-c3ccc(Cl)s3)n2)cc1", "assay": "binding, competition with immobilised ligand", "conditions": "1 µM", "remaining binding": "100%"}
{"Structure (SMILES)": "COc1ccc2cc(OCC3(C(=O)O)CN(C(=O)c4ccc(F)cc4)C3)ccc2c1", "assay": "cell-free assay, competition with immobilised ligand", "conditions": "1 µM", "remaining binding": "100%"}
{"Structure (SMILES)": "O=C(c1ccc(Nc2nccc(-c3cc4ccccc4s3)n2)cc1)N1CCC(N2CCCC2)CC1", "assay": "binding, competition with immobilised ligand", "conditions": "1 µM", "remaining binding": "100%"}
{"Structure (SMILES)": "CN(C)c1nccc(-c2cnc3ncccn23)n1", "assay": "binding", "conditions": "1 µM", "remaining binding": "100%"}
{"Structure (SMILES)": "FC(F)(F)Oc1cccc(-c2cnc3ccc(-c4ccncc4)nn23)c1", "assay": "cell-free assay, competition with immobilised ligand", "conditions": "5 µM", "remaining binding": "94%"}
{"Structure (SMILES)": "CNCc1ccccc1-c1csc([C@H](C)Nc2nc(C)nc3cc(OC)c(OC)cc23)c1", "assay": "cell-free assay, competition with immobilised ligand", "conditions": "1 µM", "remaining binding": "100%"}
{"Structure (SMILES)": "N[C@@H]1CCN(c2nccc(-c3cnn4ncccc34)n2)C1", "assay": "binding", "conditions": "1 µM", "remaining binding": "100%"}
